Key:
HaCaT [1] = assay: Antiproliferative activity (AA) against HaCaT keratinocytes.; format: functional, cell-based; details: Homo sapiens
[2] = molecular target: T1, Arachidonate 5-lipoxygenase (Bos taurus, UniProt Q9BEG3); assay: 5-LO inhibitory activity, measured by production of 5-hydroxyeicosatetraenoic acid (5-HETE) and leukotriene B4 (LTB4) in bovine polymorphonuclear leukocytes; format: functional, cell-based
T1 sequence (Q9BEG3 whole entry): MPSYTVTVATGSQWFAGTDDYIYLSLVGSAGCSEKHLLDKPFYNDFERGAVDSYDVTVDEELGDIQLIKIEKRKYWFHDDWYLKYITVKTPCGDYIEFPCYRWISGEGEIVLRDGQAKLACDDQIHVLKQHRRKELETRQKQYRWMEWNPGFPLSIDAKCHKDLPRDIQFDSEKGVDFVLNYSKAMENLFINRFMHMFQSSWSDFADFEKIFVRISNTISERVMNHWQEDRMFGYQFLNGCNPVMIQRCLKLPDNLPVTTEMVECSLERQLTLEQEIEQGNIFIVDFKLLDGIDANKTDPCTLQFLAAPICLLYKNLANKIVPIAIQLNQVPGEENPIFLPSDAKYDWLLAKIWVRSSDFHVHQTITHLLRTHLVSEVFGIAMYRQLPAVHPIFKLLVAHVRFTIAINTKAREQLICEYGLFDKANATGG

[3] = Antioxidant activity, measuring Deoxyribose degradation (DD) as a measure of hydroxyl radical formation.
Outline: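 Deoxyribose assay: 2-deoxy-D-ribose incubated with 75 μM test compound; hydroxyl-radical generation read as malondialdehyde release, expressed as μmol MDA/mmol deoxyribose; compared with control.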

HaCaT [4] = assay: Cytotoxicity of LDH release in HaCaT cells; format: functional, Homo sapiens; parameters: unit: mU
Outline: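 HaCaT cells treated with 2 μM test compound; plasma membrane damage measured as lactate dehydrogenase activity released into culture medium, in mU; N = 3; compared with vehicle control.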

Row | IC50 [2] | DD [3] | Structure (SMILES) | IC50 (HaCaT [1]) | LDH (HaCaT [4])
1 | > 30 µM | < 0.15 µmol/mmol | COC(=O)C(Cc1ccccc1)c1ccc2c(c1O)C(=O)c1c(O)cccc1C2 (stereo unspecified) | 1.8 µM | 
2 | 6 µM | 1.66 µmol/mmol | CC(C)C(C(=O)NO)c1ccc2c(c1O)C(=O)c1c(O)cccc1C2 (stereo unspecified) | 1.5 µM | 192 MU
3 | > 30 µM | 0.33 µmol/mmol | COC(=O)CCCc1ccc2c(c1O)C(=O)c1c(O)cccc1C2 | 1.1 µM | 
4 |  | 2.89 µmol/mmol | O=C1c2c(O)cccc2Cc2cccc(O)c21 [ANTHRALIN] | 0.6 µM | 294 MU
5 | 13 µM | 2.62 µmol/mmol | O=C(O)CCCCc1ccc2c(c1O)C(=O)c1c(O)cccc1C2 | > 5 µM | 
6 | 5 µM | 1.68 µmol/mmol | CN(O)C(=O)C(Cc1ccccc1)c1ccc2c(c1O)C(=O)c1c(O)cccc1C2 (stereo unspecified) | 0.9 µM | 
7 | 35 µM |  | CCCCOc1ccc(CC(=O)NO)cc1 [BUFEXAMAC] | > 5 µM | 135 MU
8 | > 30 µM | 0.54 µmol/mmol | COC(=O)C(c1ccc2c(c1O)C(=O)c1c(O)cccc1C2)C(C)C (stereo unspecified) | 1.5 µM | 
9 | > 30 µM | < 0.15 µmol/mmol | COC(=O)c1ccc(Cc2ccc3c(c2O)C(=O)c2c(O)cccc2C3)cc1 |  | 
10 | > 30 µM |  | COC(=O)C(C)c1ccc2c(c1O)C(=O)c1c(O)cccc1C2 (stereo unspecified) | 0.8 µM | 
11 |  | < 0.15 µmol/mmol | O=C(O)c1ccc(Cc2ccc3c(c2O)C(=O)c2c(O)cccc2C3)cc1 |  | 
12 | 10 µM | 2.29 µmol/mmol | O=C(O)CCCCCc1ccc2c(c1O)C(=O)c1c(O)cccc1C2 | > 5 µM | 
13 | 0.4 µM |  | CN(O)C(=O)CCCCCc1ccc2c(c1O)C(=O)c1c(O)cccc1C2 | 0.7 µM | 
14 | > 30 µM |  | COC(=O)Cc1ccc2c(c1O)C(=O)c1c(O)cccc1C2 | 0.5 µM | 
15 | 4 µM | 1.04 µmol/mmol | O=C1c2c(O)cccc2Cc2ccc(C(Cc3ccccc3)C(=O)NO)c(O)c21 (stereo unspecified) | 1.5 µM | 
16 |  | 1.5 µmol/mmol | CN(O)C(=O)CCCc1ccc2c(c1O)C(=O)c1c(O)cccc1C2 |  | 181 MU
17 |  | 0.92 µmol/mmol | CN(O)C(=O)CCc1ccc2c(c1O)C(=O)c1c(O)cccc1C2 |  | 135 MU
18 | > 30 µM | 0.62 µmol/mmol | COC(=O)CCCCc1ccc2c(c1O)C(=O)c1c(O)cccc1C2 | 1.8 µM | 146 MU
19 |  | 1.36 µmol/mmol | CN(O)C(=O)CCCCc1ccc2c(c1O)C(=O)c1c(O)cccc1C2 |  | 124 MU
20 | 3 µM | 1.46 µmol/mmol | O=C(CCCc1ccc2c(c1O)C(=O)c1c(O)cccc1C2)NO | 1.5 µM | 
21 | 2 µM | 1.34 µmol/mmol | O=C(O)c1ccc(C(=O)c2ccc3c(c2O)C(=O)c2c(O)cccc2C3)cc1 | > 5 µM | 

Row | IC50 [2] | DD [3] | Structure (SMILES) | IC50 (HaCaT [1]) | LDH (HaCaT [4])
22 | 5 µM | 0.86 µmol/mmol | CC(C)C(C(=O)N(C)O)c1ccc2c(c1O)C(=O)c1c(O)cccc1C2 (stereo unspecified) | 1.5 µM | 135 MU
23 | > 30 µM | 0.28 µmol/mmol | COC(=O)C(CCc1ccccc1)c1ccc2c(c1O)C(=O)c1c(O)cccc1C2 (stereo unspecified) | 1.3 µM | 142 MU
24 |  | 1.3 µmol/mmol | CC(C(=O)NO)c1ccc2c(c1O)C(=O)c1c(O)cccc1C2 (stereo unspecified) | 2 µM | 
25 | 1 µM | 1.67 µmol/mmol | CN(O)C(=O)Cc1ccc2c(c1O)C(=O)c1c(O)cccc1C2 | 0.8 µM | 150 MU
26 | 4 µM | 1.67 µmol/mmol | O=C(CCc1ccc2c(c1O)C(=O)c1c(O)cccc1C2)NO | 1.3 µM | 
27 | 19 µM | 2.67 µmol/mmol | O=C(O)CCc1ccc2c(c1O)C(=O)c1c(O)cccc1C2 | > 5 µM | 
28 | 6 µM | 1.89 µmol/mmol | O=C(Cc1ccc2c(c1O)C(=O)c1c(O)cccc1C2)NO | 1.8 µM | 
29 | 2 µM | 2.47 µmol/mmol | O=C1c2c(O)cccc2Cc2ccc(C(CCc3ccccc3)C(=O)O)c(O)c21 (stereo unspecified) | > 5 µM | 142 MU
30 | 18 µM | 2.61 µmol/mmol | O=C(O)CCCc1ccc2c(c1O)C(=O)c1c(O)cccc1C2 | > 5 µM | 
31 | 6 µM | 1.57 µmol/mmol | CC(C(=O)N(C)O)c1ccc2c(c1O)C(=O)c1c(O)cccc1C2 (stereo unspecified) | 1.5 µM | 142 MU
32 | 5 µM |  | O=C(NO)c1ccc(Cc2ccc3c(c2O)C(=O)c2c(O)cccc2C3)cc1 | 1.1 µM | 
33 | > 30 µM |  | COC(=O)CCCCCc1ccc2c(c1O)C(=O)c1c(O)cccc1C2 | 1.6 µM | 142 MU
34 | > 30 µM |  | COC(=O)c1ccc(C(=O)c2ccc3c(c2O)C(=O)c2c(O)cccc2C3)cc1 | 1.8 µM | 
35 |  | 3.58 µmol/mmol | CC(C)C(C(=O)O)c1ccc2c(c1O)C(=O)c1c(O)cccc1C2 (stereo unspecified) | > 5 µM | 128 MU
36 | > 30 µM |  | COC(=O)CCc1ccc2c(c1O)C(=O)c1c(O)cccc1C2 | 0.8 µM | 
37 | 2 µM | 1.38 µmol/mmol | O=C(CCCCc1ccc2c(c1O)C(=O)c1c(O)cccc1C2)NO | 2 µM | 135 MU
38 |  | 3.25 µmol/mmol | O=C1c2c(O)cccc2Cc2ccc(C(Cc3ccccc3)C(=O)O)c(O)c21 (stereo unspecified) | > 5 µM | 
39 | 17 µM |  | CC(C(=O)O)c1ccc2c(c1O)C(=O)c1c(O)cccc1C2 (stereo unspecified) | > 5 µM | 
40 | 22 µM | 3.74 µmol/mmol | O=C(O)Cc1ccc2c(c1O)C(=O)c1c(O)cccc1C2 | > 5 µM | 
41 | 4 µM | 0.92 µmol/mmol | CN(O)C(=O)c1ccc(C(=O)c2ccc3c(c2O)C(=O)c2c(O)cccc2C3)cc1 | 1.8 µM | 

Reference: ChEMBL document CHEMBL1130128, “Antipsoriatic anthrones with modulated redox properties. 4. Synthesis and biological activity of novel 9,10-dihydro-1,8-dihydroxy-9-oxo-2-anthracenecarboxylic and -hydroxamic acids” (J Med Chem, 1997)
